From PubChem BioAssay
S1P1 ag pot = activates or potentiates agonism at human S1P1 receptor; P21453; S1P1 CRE-bla cells, forskolin, beta-lactamase FRET, potentiator mode; S1P1 agonist co-added at EC20, 2 nM; 100% = saturating reference agonist, 0% = basal; activation, % at 9.5 µM; 0.57% of 56,000 active;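 active = activation above a cutoff set at the mean activation of all tested compounds plus 3 SD, cut at about 54% in these data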;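 note: forskolin at 4 µM as EC80 and the EC20 agonist is SEW2871; 100% = SEW2871 at its EC100 plus forskolin at EC80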
Target sequence (P21453 whole entry, looked up): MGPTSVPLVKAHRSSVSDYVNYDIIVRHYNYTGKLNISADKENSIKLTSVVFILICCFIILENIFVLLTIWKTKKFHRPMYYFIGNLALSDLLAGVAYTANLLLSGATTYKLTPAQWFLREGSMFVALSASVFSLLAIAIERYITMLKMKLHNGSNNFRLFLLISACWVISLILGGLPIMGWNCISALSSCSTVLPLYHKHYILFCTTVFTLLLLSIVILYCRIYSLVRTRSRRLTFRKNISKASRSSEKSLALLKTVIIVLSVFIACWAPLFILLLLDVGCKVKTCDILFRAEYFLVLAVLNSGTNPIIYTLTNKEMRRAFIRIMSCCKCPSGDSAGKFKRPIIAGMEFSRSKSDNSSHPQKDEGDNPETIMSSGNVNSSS
D1 mod = D1 dopamine receptor (human) allosteric modulation | P21728 | HEK293 D1, CRE-luciferase, dopamine EC30 potentiation; actives deviate in either direction | B-score at 10 µM | 5.9% of 58,000 active;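 active = luminescence count or its row- and column-corrected plate score outside the 99.7% band of the plate's sample wells, on either side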
M1 agonist = M1 muscarinic receptor agonism. CHO-M1 cells, Fluo-4 calcium fluorescence, agonist mode; stronger effect = higher value. B-score at 10 µM. 3% of 64,000 active;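 active = fluorescence rise, raw or as B-score row- and column-corrected plate score, outside the 99.7% band of its plate's samples, either direction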
M1 antagonist = antagonists of rat M1 muscarinic receptor; P08482; CHO-M1 cells, Fluo-4 calcium, ACh EC80 antagonist mode; stronger effect = lower value; B-score at 10 µM; 3.4% of 64,000 active;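 active = calcium fluorescence response, raw or row-and-column corrected B-score, differing from the plate sample mean either way at a set confidence level, mostly lower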
S1P3 agonist = S1P3 (human) receptor agonism; S1P3 NFAT-BLA reporter cells, FRET ratio; relative to 1 µM S1P, basal subtracted; activation, % at 4.5 µM; 0.1% of 60,000 active; Q99500;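 active = activation above the screen-wide mean plus 3 SD, cut at about 4.5% in these data, passing the limit was not always enough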
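Assay system: CHO cells stably expressing human S1P3, Gα16 and NFAT-β-lactamase reporter. Timing: overnight plating, 4 h compound 37 °C, 2 h substrate RT. Signal: β-lactamase FRET emission ratio 460/535 nm. Measure: percent activation versus median 1 µM S1P response, basal-subtracted, per plate. Repeats: primary screen single test, confirmation screen in triplicate.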
M1 agonist conf = confirmation of rat M1 muscarinic receptor agonists. shares compounds with M1 agonist. CHO-M1 cells, Fluo-4 calcium fluorescence, agonist mode; actives lie on both sides. fluorescence change (max-min) at 10 µM. 19% of 1,700 active;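 active = fluorescence change differs from the solvent-only DMSO control mean at a set confidence level in both duplicate runs; inconclusive = differs from solvent-only control mean in just one of two runs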;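 note: an EC20 dose of acetylcholine follows compound addition during the same imaging run; raw fluorescence intensity difference in instrument units with no normalization to controls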
M4 agonist ctr = counter-screen for M1 agonists: activity at rat M4 receptor; CHO M4/Gqi5 cells, Fluo-4 calcium fluorescence, agonist mode; actives lie on both sides; fluorescence change (max-min) at 10 µM; 9% of 1,700 active; shares compounds with M1 agonist;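 active = fluorescence change differing from the plate's solvent-only control wells at 99.7% confidence in both duplicates, whether higher or lower; inconclusive = differs from solvent controls in only one of two duplicates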
M1 antag conf = M1 muscarinic receptor (rat) antagonism, confirmed. shares compounds with M1 antagonist. CHO-M1 cells, Fluo-4 calcium, ACh EC80 antagonism; stronger effect = lower value. calcium response (max-min fluorescence) at 10 µM. 43% of 1,700 active. AID 677;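 active = calcium response below the same-plate mean of wells given acetylcholine alone at its 80%-effect dose, minus 3 SD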;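 note: raw fluorescence intensity difference in arbitrary instrument units and not normalized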
mGluR4 antag = selectivity test for M1 antagonists: human mGluR4 receptor; shares compounds with M1 antagonist; CHO-mGluR4 calcium flux, Fluo-4 fluorescence, glutamate EC80; stronger effect = lower value; fluorescence response (max-min) at 10 µM; 0.9% of 1,700 active; AID 678;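 active = fluorescence response below the plate's average for near-maximal glutamate wells, less 3 SD of those wells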;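 note: raw unnormalized fluorescence span taken in the window right after glutamate addition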
D1 mod confirm = D1 receptor (human) allosteric modulation, confirmed; shares compounds with D1 mod; AID 642; luminescence at 10 µM; 88% of 2,200 active; HEK293 D1 CRE-luciferase, dopamine EC30 potentiation; stronger effect = higher value;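 active = luminescence in either of two replicates above the same-plate mean plus 3 SD of the low-dose dopamine control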
D1 ag no DA = secondary test of D1 modulators: activity without dopamine; HEK293 D1 CRE-luciferase, luminescence, no dopamine; stronger effect = higher value; AID 646; luminescence at 10 µM; shares compounds with D1 mod; 0.8% of 1,900 active; in the data active = luminescence above about 3900
Isoprot counter = isoproterenol response counter-screen activity for D1 modulators; calls only at 10 µM; shares compounds with D1 mod; 63% of 2,200 active; HEK293 D1 CRE-luciferase, isoproterenol EC30 counter-screen;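 active = luminescence in either replicate above plate mean of wells with a partly effective reference agonist dose plus 3 SD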;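 note: isoproterenol raises cAMP through native beta-adrenoceptor Gs so signal bypasses D1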
Numbers without * were called inactive; i = inactive; u = inconclusive; x = no result given. Only some compounds are listed: those with a hit (about 11% of all), similar ones and a draw of the others.

SMILES	S1P1 ag pot	D1 mod	M1 agonist	M1 antagonist	S1P3 agonist	M1 antag conf	mGluR4 antag	others
COc1cc(CN2CCN(C(=O)COc3ccccc3)CC2)cc(OC)c1OC	-33	0.018	-1	0.36	-1	x	x
CC1CCC(NCCc2ccc3c(c2)OCO3)CC1 (stereo not drawn)	-19	0.32	-0.19	-5.2*	-1	199*	245
COc1ccc(CN2CCN(c3ccccc3)CC2)c(C)c1C	-25	-0.82	0.6	-0.66	-1	x	x
CCCCn1c(O)c(C(CC)=NCCCN(C)C)c(=O)[nH]c1=O	-5	0.25	x	x	0	x	x
CCCCn1c(O)c(C=Nc2c(C)n(C)n(-c3ccccc3)c2=O)c(=O)[nH]c1=O	-29	-0.0038	-0.34	-2.5*	0	511	209
O=P1(NCc2ccco2)COc2ccccc2OC1	-15	-0.024	x	x	0	x	x
Cc1ccc(S(=O)(=O)NC(CC(=O)N2CCC3(CC2)OCCO3)c2ccco2)cc1 (stereo not drawn)	-20	0.51	0.37	1.7	-1	x	x
C=CCn1c(O)c(C=Nc2ccc(N(CC)CC)cc2)c(=O)[nH]c1=O	23	x	17*	-0.0093	-4	x	x	M1 agonist conf=15;M4 agonist ctr=18
CC1SC2(CN3CCC2CC3)NC1=O (stereo not drawn)	19	0.034	0.22	0.38	-1	x	x
CCN1CCN(Cc2ccc(C)cc2)CC1	-15	-0.19	-0.33	-0.069	-2	x	x
CCOc1ccc(-n2c(O)c(C=NCCN(CC)CC)c(=O)[nH]c2=O)cc1	-20	0.28	-0.61	0.17	-1	x	x
CCOC(=O)C1SC2(C(F)(F)F)CC1(O)c1c(C)cc(C)nc1O2 (stereo not drawn)	9	-0.71	1.2	0.36	0	x	x
O=C(COc1ccc2ccccc2c1)N1CCN(C2CCN(Cc3ccccc3)CC2)CC1	21	0.81	-0.88	-2.4*	-5	530	252
CN1C(=O)C(Cc2cccc3ccccc23)C(=O)N(C)C1=O	-20	-0.0027	0.31	0.16	1	x	x
O=C1C2CCN(CC2)[C@@H]1Cc1ccc2ccccc2c1O	2	-1	-0.62	-4.6*	-3	92*	243
C[N+]1(C)[C@@H]2CC[C@H]1CC(OC(=O)C(CO)c1ccccc1)C2 (stereo partly drawn)	5	0.66	-0.0048	-17*	-4	12*	200
CCN(CC)CCCN=Cc1c(O)n(-c2cccc(C)c2C)c(=O)[nH]c1=O	-6	-0.87	0.61	-0.54	-2	x	x
COc1ccccc1-n1c(O)c(C=Nc2c(C)n(C)n(-c3ccccc3)c2=O)c(=O)[nH]c1=O	9	-0.23	0.81	-0.34	-1	x	x
CCOC(=O)C1=C(C)N(C)C2(C)CC1c1ccccc1O2 (stereo not drawn)	-17	-0.87	0.86	-2.4*	0	563	209
CC1CN=C(Nc2ccc(N(C)C)cc2)S1 (stereo not drawn)	-4	-3.6	-1.6	-2.1*	-4	606	240
CN1C(=O)N(C)C(=O)C2(Sc3ccccc3C2=O)C1=O	3	0.4	0.97	-0.049	0	x	x
COc1ccc(N2C(=O)CC(N3CC=C(c4ccccc4)CC3)C2=O)cc1 (stereo not drawn)	3	x	-0.051	1.4	-1	x	x
CCOC(=O)C1C2NC(=O)N(Cc3ccccc3)C1(C)Oc1c(OC)cccc12 (stereo not drawn)	-4	0.07	-1.1	1	0	x	x
COCCOC(=O)c1c(C)oc2ccc(OC(=O)N(C)C)cc12	-7	0.15	0.84	0.021	-2	x	x
CN1CCN(CCC(C#N)(c2ccccc2)c2ccccc2)CC1	x	x	0.071	-17*	x	16*	230
SMILES	S1P1 ag pot	D1 mod	M1 agonist	M1 antagonist	S1P3 agonist	M1 antag conf	mGluR4 antag	others
COc1ccc(CN2CCCCC2c2cccnc2)cc1C (stereo not drawn)	10	-0.96	-0.88	-5.4*	0	482*	242
CCCCn1c(O)c(C(C)=Nc2c(C)n(C)n(-c3ccccc3)c2=O)c(=O)[nH]c1=O	15	-0.011	1.4	-8.4*	-1	326*	247
CCCCCCOc1ccc(CN2CCN(C)CC2)cc1	0	-3.5*	-0.39	-3.3*	-1	502*	222
CCOC(=O)C1CCN(C(C)C(=O)c2c(C)[nH]c3cc(C)ccc23)CC1 (stereo not drawn)	16	-0.39	1.4	-4.3*	0	445*	251
O=C(COc1ccccc1)N1CCN(C2CCCC2)CC1	-3	-0.42	-0.25	-0.88	-1	x	x
COCCNC(=O)c1c(NC(=O)c2ccco2)n(Cc2ccccc2)c2nc3ccccc3nc12	10	4.3*	3.6*	0.047	1	x	x	M1 agonist conf=40;M4 agonist ctr=18;D1 mod confirm=10288*;D1 ag no DA=1576;Isoprot counter=i
CCN(CC)CCCN=Cc1c(O)n(-c2ccccc2F)c(=O)[nH]c1=O	-12	0.86	-0.61	-2.3*	0	635	207
CC1(C)CC(n2[nH]c(=O)c3c2NC(=O)CSC3c2ccc(F)cc2)CCO1 (stereo not drawn)	x	-0.98	0.03	0.56	x	x	x
CCOC(=O)C1(c2ccccc2)CCN(Cc2cccc(C(=O)O)c2)CC1	-4	0.023	0.23	-3.8*	-1	630	198
CC1CN=C(Nc2ccccc2)S1 (stereo not drawn)	-16	x	-0.62	-0.17	-2	x	x
O=C1NC(=O)C(CCc2ccncc2)(C2CCCCC2)C(=O)N1	-18	-0.63	0.018	-4.6*	1	550*	185
O=c1[nH]c(=O)n(-c2ccc(F)cc2)c(O)c1C=Nc1ccccc1N1CCCC1	-13	-0.092	4.2*	0.1	-1	x	x	M1 agonist conf=-2.1;M4 agonist ctr=u
